Assay outcomes as filed in PubChem.
CCR6 antagonist – CCR6 receptor antagonists, primary screen, cell-based, CHO-K1, luminescence, beta-arrestin, uHTS; CHO-K1 CCR6 PathHunter beta-arrestin, CCL20-stimulated; inhibition, % at 20 µM; 0.49% of 340,000 active; AID 493098, 2011;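 active means compounds whose inhibition of the agonist-driven luminescence signal at 20 µM reaches about 50%, limit read from the data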;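 further: cells stimulated with CCL20 at 14 nM final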
CXCR6 inh – CXCR6 receptor inhibitors, primary screen, cell-based, beta-arrestin, luminescence, CHO-K1 PathHunter, 1536-well | 0.36% of 360,000 active | C-X-C chemokine receptor type 6 (Homo sapiens), O00574 | inhibition, % at 20 µM | AID 602244, 2012; in the data active means inhibition above about 34%, passing the limit was not always enough;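 further: antagonist mode with CXCL16 agonist at 10 nM final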
Beta2AR agonist – beta2AR agonists driving receptor internalization, primary screen, cell-based, FAP fluorogen, flow cytometry. 0.43% of 340,000 active. AID 504454, 2011. Am2.2-beta2AR cells. response, % (test concentration not listed);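 active means response above a set limit, near 3 SD of response in nonfluorescent compounds, cut at about 42% in these data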
PfGluPho inh – PfG6PD enzyme inhibitors, primary screen, biochemical, fluorescence intensity, uHTS | inhibition, % at 20 µM | glucose-6-phosphate dehydrogenase-6-phosphogluconolactonase (Plasmodium falciparum 3D7) | PfGluPho enzyme, NADPH resazurin-diaphorase fluorescence | 0.78% of 350,000 active;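 active means inhibition reaching at least a set limit at 20 µM in the primary screen, cut at about 59% in these data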
APJ antag – antagonists of human apelin receptor APJ, primary screen, CHO-K1 cells, beta-arrestin complementation, luminescence; AID 2521, 2010; 0.32% of 330,000 active; inhibition, % at 20 µM;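 active means inhibition above about 40% at 20 µM, limit read from the data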;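 further: cells challenged with 10 nM apelin-13 agonist together with compound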
Target sequence (P35414 whole entry, looked up): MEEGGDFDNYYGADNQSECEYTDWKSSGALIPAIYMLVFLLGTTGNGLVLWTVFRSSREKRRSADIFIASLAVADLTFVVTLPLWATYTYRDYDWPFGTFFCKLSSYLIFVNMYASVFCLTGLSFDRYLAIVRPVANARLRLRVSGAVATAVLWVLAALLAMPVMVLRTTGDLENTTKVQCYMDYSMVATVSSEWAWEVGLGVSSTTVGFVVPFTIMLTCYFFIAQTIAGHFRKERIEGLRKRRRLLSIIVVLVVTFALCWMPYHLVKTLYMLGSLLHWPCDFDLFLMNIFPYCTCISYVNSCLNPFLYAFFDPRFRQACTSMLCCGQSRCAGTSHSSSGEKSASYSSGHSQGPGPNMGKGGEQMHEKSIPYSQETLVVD
APJ ag – agonists of human apelin receptor APJ, primary screen, CHO-K1 cells, PathHunter beta-arrestin, luminescence; 0.11% of 330,000 active; 0% DMSO wells, 100% apelin; activation, % at 20 µM; AID 2520, 2010; P35414;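 active means activation more than six SD over the plate average, tested at 20 µM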
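system = engineered CHO-K1 APJ arrestin reporter cells | input = 1000 cells per well | timing = overnight seeding, 90 min compound at 25 °C, 1 h detection | measured by = enzyme-fragment complementation luminescence | read-out = beta-arrestin recruitment to APJ as agonist activity, luminescent signal | control set = negative DMSO alone, positive Apelin-13 at 10 nM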
Of the large screens only hits and unclear results are named; the others gave an inactive call. Hits are enriched below; roughly 1.7% of the tested compounds scored in any of these assays.

CC(=O)Oc1ccc(N2C(=O)c3cccc4c([N+](=O)[O-])ccc(c34)C2=O)cc1	CCR6 antagonist 65.2
O=C(/C=C/c1ccc(O)c(O)c1)c1ccccc1O	CCR6 antagonist 52, APJ antag 43
C=CCSc1nc2ccccc2n1C(=O)/C=C/c1cc(OC)c(OC)c(OC)c1	Beta2AR agonist 86
CC(=O)Nc1ccc(C(=O)N2CCCCC2c2cc(C(=O)Nc3ccccc3Cl)no2)cc1 (stereo unspecified)	none (no result: CCR6 antagonist, Beta2AR agonist, PfGluPho inh, APJ antag, APJ ag)
CC(=O)c1c2c3c(cccc3n(C)c1=O)C(=O)c1ccccc1-2	none (no result: CXCR6 inh, Beta2AR agonist)
CCc1[nH]nc(C(=O)N2CCCC(Nc3cccc(F)c3)C2)c1C (stereo unspecified)	none
OC(COc1c(Cl)cc(Cl)cc1Cl)CN1CCCCC1 (stereo unspecified)	CCR6 antagonist 69
Cc1c(C(=O)NCc2ccc(F)cc2)sc(=O)n1Cc1ccccc1	none (no result: CCR6 antagonist, Beta2AR agonist, PfGluPho inh, APJ antag, APJ ag)
Cc1csc(N=Nc2ccc(N(C)C)cc2)[n+]1[O-]	CXCR6 inh 46.8 (no result: CCR6 antagonist, Beta2AR agonist, APJ antag, APJ ag)
O=C(NC1CC1)c1cccc2c1C(=O)c1ccc(N3CCC(N4CCCCC4)CC3)cc1S2(=O)=O	none (no result: CCR6 antagonist, Beta2AR agonist, APJ antag, APJ ag)
CN1CCN(C(CC(=O)Nc2cccc(O)c2)C(=O)O)CC1 (stereo unspecified)	none (no result: CCR6 antagonist, CXCR6 inh, Beta2AR agonist, PfGluPho inh)
CC1=C(SCc2ccccc2)C(=O)c2ccccc2C1=O	PfGluPho inh 105.1 (no result: APJ antag, APJ ag)
Cc1ccc(Cc2c(-c3ccc(C)cc3)nc3ccc(Br)cn23)cc1	none (no result: CCR6 antagonist, Beta2AR agonist, APJ antag, APJ ag)
Cc1[nH]n(-c2ccccc2)c(=O)c1N=Nc1c(O)cc(S(=O)(=O)N(C)C)c2ccccc12	CCR6 antagonist 68
COc1ccccc1-n1cc2c([N+](=O)[O-])cc([N+](=O)[O-])cc2n1	none
CCC(C)C(=O)Nc1cc(OC)c(OC)cc1C(=O)O (stereo unspecified)	none
Cn1nc(C(=O)OCC(=O)c2ccc(Cl)cc2)c2ccccc2c1=O	none
COCC1CCCCN1C(=O)c1cccc(OC2CCN(S(C)(=O)=O)CC2)c1 (stereo unspecified)	none
COc1ccc(CC(=O)Nc2cccc(-c3nnc(-c4cccc(C)c4)o3)c2)cc1OC	APJ ag 23.8
Cc1cnc(C(=O)OCc2ccc(Br)cc2)cn1	none
CCn1c(SCC(=O)Nc2ccc3c(c2)c2ccccc2n3CC)nnc1-c1ccco1	PfGluPho inh 75.8
O=C1C2C(C(=O)N1/N=C/c1cc(Br)cc([N+](=O)[O-])c1O)C1C=CC2C12CC2 (stereo unspecified)	CCR6 antagonist 52
COC(=O)C1=C(C(=O)OC)SC(=C2C(=S)C(C)(C)N(C(=O)C(C)C)c3ccccc32)S1	CCR6 antagonist 52.6
Cc1cc(O)ccc1-c1cc(C(=O)NCc2ccc(F)cc2)[nH]n1	none (no result: CCR6 antagonist, Beta2AR agonist, PfGluPho inh, APJ antag, APJ ag)
COc1ccc(S(=O)(=O)/N=C2/C=CC(=O)C(C)=C2C)cc1	PfGluPho inh 62.0
Cc1ccc(C2C3CSCC=C3C(C#N)=C(N)C2(C#N)C#N)cc1 (stereo unspecified)	CCR6 antagonist 52
C/C(=N\Nc1ccc(C)c(Cl)c1)c1ccncc1	none
C[C@@H](NC(=O)c1ncn2c1C(=O)NC[C@@H]2C)c1ccccc1	none (no result: CCR6 antagonist, Beta2AR agonist, APJ antag, APJ ag)
COc1cc(OC)c(C(=O)OCC(=O)NCCC2=CCCCC2)cc1OC	none
O=C(O)COc1ccccc1C=NNc1ccc([N+](=O)[O-])cc1S(=O)(=O)Nc1ccc(Cl)cc1	none
O=C/C=C/c1c(-c2ccccc2)cc2oc3ccccc3cc1-2	Beta2AR agonist 64
COC(=O)C1=C(C)N(Cc2ccc(C)cc2)C(=O)/C1=C\c1ccc(O)c(OC)c1	CXCR6 inh 36.3
C#CCOCCOCCOCCNc1nc(N2CCN(C(=O)CCCCCCCCCCNC(=O)Cn3cc(CCCCCN)nn3)CC2)nc(N2CCN(C(=O)CCCCCCCCCCNC(=O)Cn3cc(CCCCCN)nn3)CC2)n1	Beta2AR agonist 45, PfGluPho inh 77
COc1ccc(C(=O)Nc2nnc(-c3ccccc3)s2)cc1	none
COc1cc(NC(=O)C(C)Oc2ccccc2)ccc1NC(=O)COc1ccccc1 (stereo unspecified)	none
Cc1[nH]c2ccccc2c1/C=N/Nc1ccc([N+](=O)[O-])cc1S(=O)(=O)Nc1ccc(Cl)cc1	CCR6 antagonist 57, CXCR6 inh 42
Cc1ccc(-n2c(N)c(C(=O)NCc3ccco3)sc2=S)cc1	none
O=C1C=CC(=O)N1c1cccc(-c2ccccc2)c1	CCR6 antagonist 76, CXCR6 inh 72, Beta2AR agonist 97, PfGluPho inh 98
CCN(C(=O)CSc1nc(C)c(C)c(C)n1)C1CCS(=O)(=O)C1 (stereo unspecified)	none
CC(C)(C)c1ccc(CN2N=Nc3ccccc3S2(=O)=O)cc1	CCR6 antagonist 63.5, CXCR6 inh 49.1
CC(C)c1ccc(S(=O)(=O)/N=C2/C=C(Sc3ncn[nH]3)C(=O)c3ccccc32)cc1	PfGluPho inh 104.1 (no result: APJ antag, APJ ag)
FC(F)(F)C1=Nc2cccc3cccc(c23)N1	CCR6 antagonist 80.0, CXCR6 inh 62.5, Beta2AR agonist 81.6
COc1cc(/C=C2/C(=O)ON=C2C)cc(Cl)c1O	CCR6 antagonist 58.9
O=C(Nc1ccccc1Cl)Nc1ccnn1C1CCN(C(=O)C2CCOC2)CC1 (stereo unspecified)	none (no result: CCR6 antagonist, Beta2AR agonist, APJ antag, APJ ag)
CC(=NNc1nc2ccccc2s1)c1ccncn1	CCR6 antagonist 54.1, CXCR6 inh 45.3 (no result: APJ antag, APJ ag)
O=c1[nH]sc2ccccc12	PfGluPho inh 65.1 (no result: APJ antag, APJ ag)
COc1cc(/C=C2/C(=O)c3cccc([N+](=O)[O-])c3C2=O)c(Br)cc1O	CCR6 antagonist 97.3, CXCR6 inh 86.4 (no result: APJ antag, APJ ag)
O=C(COC(=O)/C=C/c1ccc(Cl)cc1)NC1CCCCCC1	Beta2AR agonist 44
CC(CCc1ccccc1)NC(=O)COC(=O)c1ccc(S(C)(=O)=O)c([N+](=O)[O-])c1 (stereo unspecified)	CCR6 antagonist 50
COc1ccc(CNC(=O)c2c(C)oc3c2C(=O)c2ccccc2C3=O)cc1	none
COc1cccc(N/C(SCc2cccc([N+](=O)[O-])c2)=C(/C#N)C(N)=O)c1	none
COc1ccc(-c2cc(-c3ccccc3)c(C#N)c(S(C)=O)n2)cc1 (stereo unspecified)	Beta2AR agonist 44.1
CC(C)(C)c1ccc(OCCCn2ccnc2)cc1	none
